What all share (assay type): functional, cell-based
The test system of one experiment is DU-145. The experiment in a line: Cytotoxicity against human DU145 cells after 24 hrs by MTT assay. Particulars: DU-145, 24 h. In a few lines:
(§1)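 Cells seeded at 1×10⁴ per well in complete medium and held 18 h at 37 °C, 5% CO₂. Medium then replaced with fresh medium containing test compounds or etoposide at 0.5, 1 and 2 μM, incubated 24 h at 37 °C. MTT dye added for 2 h, formazan solubilized in extraction buffer, absorbance read at 570 nm. Values mean±SD, three experiments in triplicate.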
For orientation: Tetrazolium assays rely on reduction of a dye to a coloured formazan, in cell work by metabolically active cells.

In a further experiment the test system is MCF7. Nature of the experiment: Cytotoxicity against human MCF7 cells after 24 hrs by MTT assay. Particulars: MCF7, 24 h. Put shortly:
as §1

A further experiment has as its system A549. Nature of the experiment: Cytotoxicity against human A549 cells after 24 hrs by MTT assay. Particulars: A549, 24 h. In a few lines:
as §1

For the next experiment, the system named is MDA-MB-231. The experiment in a line: Cytotoxicity against human MDA-MB-231 cells after 24 hrs by MTT assay. Particulars: MDA-MB-231, 24 h. Put shortly:
as §1

Take `COc1cc([C@@H]2c3cc4c(cc3[C@@H](NC(=O)COc3ccc(/C=C5\Oc6c(OC)cccc6C5=O)cc3)[C@H]3COC(=O)[C@H]23)OCO4)cc(OC)c1OC`: the IC50 turned out to be 2.09 µM in the experiment on DU-145, 1.98 µM in the experiment with MCF7, 1.56 µM in the experiment on A549 and 1.68 µM in the experiment on MDA-MB-231.
For `COc1ccc(/C=C2\Oc3ccccc3C2=O)cc1OCC(=O)N[C@@H]1c2cc3c(cc2[C@@H](c2cc(OC)c(OC)c(OC)c2)[C@H]2C(=O)OC[C@@H]21)OCO3`, in that order: 2.55 µM, 6.23 µM, 7.23 µM and 8.23 µM.
In the same order, the values of `COc1cc([C@@H]2c3cc4c(cc3[C@@H](NC(=O)COc3ccc(/C=C5\Oc6ccccc6C5=O)cc3)[C@H]3COC(=O)[C@H]23)OCO4)cc(OC)c1OC` are 0.97 µM, 0.13 µM, 0.1 µM and 0.45 µM.
As to `COc1cc(/C=C2\Oc3ccccc3C2=O)ccc1OCC(=O)N[C@@H]1c2cc3c(cc2[C@@H](c2cc(OC)c(OC)c(OC)c2)[C@H]2C(=O)OC[C@@H]21)OCO3`, the IC50 with DU-145 was found to be 3.82 µM; with MCF7, 4.51 µM; in the experiment on A549 it was 2.75 µM.
For `COc1cc(/C=C2\Oc3c(OC)cccc3C2=O)ccc1OCC(=O)N[C@@H]1c2cc3c(cc2[C@@H](c2cc(OC)c(OC)c(OC)c2)[C@H]2C(=O)OC[C@@H]21)OCO3`, the IC50 in the experiment with DU-145 came out at 3.98 µM; with MCF7, 2.35 µM; with A549, 2.99 µM; in the experiment on MDA-MB-231, 2.6 µM.
In the same order, the values of `COc1cc([C@@H]2c3cc4c(cc3[C@@H](NC(=O)COc3c(OC)cc(/C=C5\Oc6c(OC)cccc6C5=O)cc3OC)[C@H]3COC(=O)[C@H]23)OCO4)cc(OC)c1OC` are 1.22 µM, 0.23 µM, 1.45 µM and 0.87 µM.
For the molecule `COc1ccc(/C=C2\Oc3c(OC)cccc3C2=O)cc1OCC(=O)N[C@@H]1c2cc3c(cc2[C@@H](c2cc(OC)c(OC)c(OC)c2)[C@H]2C(=O)OC[C@@H]21)OCO3`, the values for the half-maximal inhibitory concentration (IC50) in the experiment with DU-145, in the experiment on MCF7 and in the experiment on MDA-MB-231 were 2.33 µM, 1.87 µM and 2.18 µM, respectively.
On to `COc1cc([C@@H]2c3cc4c(cc3[C@@H](O[C@@H]3O[C@@H]5CO[C@@H](C)O[C@H]5[C@H](O)[C@H]3O)[C@H]3COC(=O)[C@H]23)OCO4)cc(OC)c1O` [ETOPOSIDE], for which the IC50 in the experiment with DU-145 came out at 1.97 µM; with MCF7, 2.11 µM.

Broadly, the IC50 is the midpoint of a concentration-inhibition curve. A high value points to weaker potency.
